# ChEMBL document CHEMBL1134785, “Synthesis and biological evaluation of prostaglandin-F alkylphosphinic acid derivatives as bone anabolic agents for the treatment of osteoporosis” (J Med Chem, 2001)
# Experiments:
# [1] = Dissociation constant was determined; type: physicochemical
# Prostacyclin receptor = Prostacyclin receptor (Homo sapiens, UniProt P43119); test: In vitro binding at prostanoid IP receptor using [3H]iloprost as radioligand
# Method in brief: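 Receptors stably expressed in CHO cells, collected 4-5 days after seeding. Membranes made by lysis (Tris, EDTA, protease inhibitors) and 100000g pellet, then resuspended at 1 mg protein/mL in TME. Radioligands at 5 nM: [3H]PGE2 for EP2/EP3/EP4, [3H]Iloprost for IP, [3H]SQ-29548 for TP. Competition binding with filtration and counting.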
# Rattus norvegicus [2] = test: Bone formation rate/bone volume (%/year)bone measured Histomorphometrically after a dose of 30 ug/kg in proximal tibial metaphysis; type: functional; conditions: at 30 µg/kg
# Rattus norvegicus [3] = test: Mineralizing surface/bone surface(%) measured Histomorphometrically after a dose of 10 ug/kg in proximal tibial metaphysis; type: functional
# Method in brief: (§1)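 Ovariectomized six-month-old rats, 6-8 per group, were dosed subcutaneously once daily at 0.01–3.0 mg/kg for 60 days, starting 60 days after surgery. Vehicle was acetate-buffered saline, methylcellulose and polyoxyethylenesorbitan monooleate. Labels were xylenol orange 90 mg/kg pretreatment and calcein 10 mg/kg at 14 and 4 days before necropsy. Histomorphometry covered the proximal tibial metaphysis, 1–4 mm distal to the growth plate–metaphyseal junction. ANOVA/LSD versus vehicle.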
# Rattus norvegicus [4] = test: Bone Volume /Tissue Volume (%)measured Histomorphometrically after a dose of 10 ug/kg in proximal tibial metaphysis; type: functional; conditions: at 10 µg/kg
# Rattus norvegicus [5] = test: Bone Volume /Tissue Volume (%)measured Histomorphometrically after a dose of 100 ug/kg in proximal tibial metaphysis; type: functional; conditions: at 100 µg/kg
# Rattus norvegicus [6] = test: Bone Volume /Tissue Volume (%)measured Histomorphometrically after a dose of 3000 ug/kg in proximal tibial metaphysis; type: functional; conditions: at 3000 µg/kg
# Rattus norvegicus [7] = test: Bone formation rate/bone volume (%/year) bone measured histomorphometrically after a dose of 1000 ug/kg in proximal tibial metaphysis; type: functional; conditions: at 1000 µg/kg
# Rattus norvegicus [8] = test: Bone formation rate/tissue volume (%/year) bone measured histomorphometrically after a dose of 100 ug/kg in proximal tibial metaphysis; type: functional; conditions: at 100 µg/kg
# Rattus norvegicus [9] = test: Derived trabecular no […]measured using micro Computed Tomography(CT) after a dose of 3000 ug/kg in Vertebral Bone; type: functional, Trabecula
# Method in brief: (§2)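 Micro-CT of the fifth lumbar vertebra, measuring cancellous bone volume and architecture. Rats were 6 months old, OVX 60 days before treatment, then dosed daily for 60 days. Test-agent doses were 10–3000 µg/kg, given as a once-daily subcutaneous injection; 6 mg/kg/day was given to the positive-control group. Groups were compared with vehicle by ANOVA plus LSD test.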
# Rattus norvegicus [10] = test: Derived trabecular thickness (um) measured using micro Computed Tomography(CT) after a dose of 10 ug/kg in Vertebral Bone; type: functional, Trabecula; method in brief: as §2
# Rattus norvegicus [11] = test: Derived trabecular no […]measured using micro Computed Tomography(CT) after a dose of 100 ug/kg in Vertebral Bone; type: functional, Trabecula; method in brief: as §2
# Rattus norvegicus [12] = test: Derived trabecular no […]measured using micro Computed Tomography(CT) after a dose of 300 ug/kg in Vertebral Bone; type: functional, Trabecula; method in brief: as §2
# Rattus norvegicus [13] = test: Derived trabecular thickness (um) measured using micro Computed Tomography(CT) after a dose of 30 ug/kg in Vertebral Bone; type: functional, Trabecula; method in brief: as §2
# Rattus norvegicus [14] = test: Endosteal eroded surface(%) measured Histomorphometrically after a dose of 3000 ug/kg in tibial diaphysis; type: functional
# Method in brief: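 Tibial histomorphometry in 6-month-old rats, OVX 60 days before treatment, then daily injection for 60 days. Vehicle was acetate-buffered saline with methylcellulose and polyoxyethylenesorbitan monooleate. Rats received xylenol orange 90 mg/kg before treatment and calcein 10 mg/kg at 14 and 4 days pre-sacrifice. Rats were killed by cardiac puncture under ketamine/xylazine. Groups were compared with vehicle by ANOVA plus LSD test.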
# Rattus norvegicus [15] = test: Mineral apposition rate ([…])bone measured Histomorphometrically after a dose of 300 ug/kg in tibial diaphysis; type: functional
# Method in brief: (§3)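 Six-month-old rats, bilaterally ovariectomized, 6-8 per group, on natural chow. After 60 days they received once-daily subcutaneous dosing for 60 days at 0.01–3.0 mg/kg. Vehicle was acetate-buffered saline with methylcellulose and polyoxyethylenesorbitan monooleate. Labels were xylenol orange 90 mg/kg before treatment and calcein 10 mg/kg 14 and 4 days before sacrifice. Tibial histomorphometry was read under fluorescent light, with ANOVA/LSD versus vehicle.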
# Rattus norvegicus [16] = test: Mineral apposition rate ([…])bone measured Histomorphometrically after a dose of 3000 ug/kg in tibial diaphysis; type: functional; method in brief: as §3
# Rattus norvegicus [17] = test: Endosteal mineralizing surface Histomorphometrically after a dose of 100 ug/kg in tibial diaphysis; type: functional; method in brief: as §3
# Rattus norvegicus [18] = test: Endosteal mineralizing surface Histomorphometrically after a dose of 300 ug/kg in tibial diaphysis; type: functional; method in brief: as §3
# Rattus norvegicus [19] = test: Endosteal mineralizing surface Histomorphometrically after a dose of 3000 ug/kg in tibial diaphysis; type: functional; method in brief: as §3
# Rattus norvegicus [20] = test: Marrow area (mm) measured Histomorphometrically after a dose of 100 ug/kg in tibial diaphysis; type: functional; method in brief: as §3
# Rattus norvegicus [21] = test: Mineral apposition rate ([…])bone measured Histomorphometrically after a dose of 10 ug/kg in tibial diaphysis; type: functional; method in brief: as §3
# Rattus norvegicus [22] = test: Mineral apposition rate ([…])bone measured Histomorphometrically after a dose of 100 ug/kg in proximal tibial metaphysis; type: functional; method in brief: as §1
# Rattus norvegicus [23] = test: Mineral apposition rate ([…])bone measured Histomorphometrically after a dose of 100 ug/kg in tibial diaphysis; type: functional; method in brief: as §3
# Rattus norvegicus [24] = test: Trabecular thickness […] measured Histomorphometrically after a dose of 10 ug/kg in proximal tibial metaphysis; type: functional, Trabecula
# Method in brief: (§4)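 Six-month-old rats were ovariectomized, and 60 days later daily subcutaneous dosing began for 60 days, with vehicle of acetate-buffered saline, methylcellulose and polysorbate. Xylenol orange (90 mg/kg) labelled bone pre-treatment and calcein (10 mg/kg) 14 and 4 days pre-sacrifice. Histomorphometry covered the proximal tibial metaphysis 1-4 mm distal to the growth plate-metaphyseal junction. Groups were 6-8 rats, compared by ANOVA/LSD vs vehicle.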
# Rattus norvegicus [25] = test: Periosteal mineral apposition rate ([…]) measured Histomorphometrically after a dose of 10 ug/kg in tibial diaphysis; type: functional; method in brief: as §3
# Rattus norvegicus [26] = test: Trabecular thickness […] measured Histomorphometrically after a dose of 30 ug/kg in proximal tibial metaphysis; type: functional, Trabecula; method in brief: as §4
# Rattus norvegicus [27] = test: Tissue area (mm) measured Histomorphometrically after a dose of 10 ug/kg in tibial diaphysis; type: functional
# Method in brief: (§5)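 Rats on natural chow (1.46% Ca) were bilaterally ovariectomized at 6 months and left untreated for 60 days. They then received once-daily subcutaneous doses for 60 days, with vehicle of acetate-buffered saline, methylcellulose and polysorbate. Xylenol orange (90 mg/kg) was given before treatment and calcein (10 mg/kg) 14 and 4 days before sacrifice. Tibiae were analysed by fluorescent histomorphometry, 6-8 rats/group, ANOVA/LSD vs vehicle.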
# Rattus norvegicus [28] = test: Tissue area (mm) measured Histomorphometrically after a dose of 300 ug/kg in tibial diaphysis; type: functional; method in brief: as §5
# Rattus norvegicus [29] = test: Derived trabecular thickness (um) measured using micro Computed Tomography(CT) after a dose of 100 ug/kg in Vertebral Bone; type: functional, Trabecula; method in brief: as §2
# Rattus norvegicus [30] = test: Mineral apposition rate ([…])bone measured Histomorphometrically after a dose of 1000 ug/kg in proximal tibial metaphysis; type: functional; method in brief: as §1
# Rattus norvegicus [31] = test: Derived trabecular thickness (um) measured using micro Computed Tomography(CT) after a dose of 3000 ug/kg in Vertebral Bone; type: functional, Trabecula; method in brief: as §2
# Sequence of Prostacyclin receptor (P43119 whole entry): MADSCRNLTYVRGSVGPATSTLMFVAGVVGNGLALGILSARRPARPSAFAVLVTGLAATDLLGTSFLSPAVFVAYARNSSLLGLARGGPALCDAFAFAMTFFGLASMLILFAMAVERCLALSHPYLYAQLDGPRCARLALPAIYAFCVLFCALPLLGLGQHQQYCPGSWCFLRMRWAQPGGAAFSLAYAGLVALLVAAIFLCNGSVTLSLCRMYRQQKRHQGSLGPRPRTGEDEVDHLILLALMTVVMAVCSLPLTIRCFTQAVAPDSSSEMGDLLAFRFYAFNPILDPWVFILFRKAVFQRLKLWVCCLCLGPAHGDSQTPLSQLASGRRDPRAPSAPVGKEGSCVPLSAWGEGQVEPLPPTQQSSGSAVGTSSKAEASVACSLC
smiles,measurement,setting,value
CP(=O)(O)CCC/C=C\C[C@@H]1[C@@H](/C=C/[C@@H](O)COc2ccccc2)[C@H](O)C[C@@H]1O,pKa,[1],3.1
same,IC50,Prostacyclin receptor,> 10 µM
same,Activity,Rattus norvegicus [2],495.65%
same,Activity,Rattus norvegicus [3],28.37%
same,Activity,Rattus norvegicus [4],2.23%
same,Activity,Rattus norvegicus [5],5.84%
same,Activity,Rattus norvegicus [6],8.51%
same,Activity,Rattus norvegicus [7],251.82%
same,Activity,Rattus norvegicus [8],18.23%
same,Derived trabecular number,Rattus norvegicus [9],4.71 mm-1
same,Derived trabecular thickness,Rattus norvegicus [10],73 µm
same,Derived trabecular number,Rattus norvegicus [11],4.83 mm-1
same,Derived trabecular number,Rattus norvegicus [12],4.86 mm-1
same,Derived trabecular thickness,Rattus norvegicus [13],77.8 µm
same,Endosteal eroded surface,Rattus norvegicus [14],2.2%
same,Mineral apposition rate,Rattus norvegicus [15],0.53 µm/day
same,Mineral apposition rate,Rattus norvegicus [16],1.03 µm/day
same,Endosteal mineralizing surface,Rattus norvegicus [17],22.28%
same,Endosteal mineralizing surface,Rattus norvegicus [18],29.02%
same,Endosteal mineralizing surface,Rattus norvegicus [19],29.4%
same,Marrow area,Rattus norvegicus [20],0.82 mm²
same,Mineral apposition rate,Rattus norvegicus [21],0.71 µm/day
same,Mineral apposition rate,Rattus norvegicus [22],0.87 µm/day
same,Mineral apposition rate,Rattus norvegicus [23],0.42 µm/day
same,Trabecular thickness,Rattus norvegicus [24],35.7 µm
same,Periosteal mineral apposition rate,Rattus norvegicus [25],0.49 µm day-1
same,Trabecular thickness,Rattus norvegicus [26],41.2 µm
same,Tissue area,Rattus norvegicus [27],5.09 mm
same,Tissue area,Rattus norvegicus [28],5.01 mm
same,Derived trabecular thickness,Rattus norvegicus [29],78.7 µm
same,Mineral apposition rate,Rattus norvegicus [30],1.06 µm/day
same,Derived trabecular thickness,Rattus norvegicus [31],83.8 µm
